For data set [1], the target named is Voltage-dependent L-type calcium channel subunit alpha-1C (Homo sapiens, UniProt Q13936). The data set is described as follows: Inhibition of human Cav1.2 channel.
In another data set the target is hERG (KCNH2) (Homo sapiens, UniProt Q12809). The data set is described as follows: Inhibition of human ERG expressed in CHO cells at 10 uM relative to control. Format: cell-based. The following applies: CHO cells expressing human ERG.
Data set [2] has as its system Salmonella typhimurium. The data set is described as follows: Mutagenic activity in Salmonella typhimurium by Ames test under metabolic conditions. The format is toxicity, organism-based. The following applies: salmonella enterica subsp. enterica serovar typhimurium. Background: The Ames test detects mutagens through reverse mutation in bacteria.
Data set [3] relates to Salmonella typhimurium. The data set is described as follows: Mutagenic activity in Salmonella typhimurium by Ames test. The format is toxicity, organism-based. The following applies: salmonella enterica subsp. enterica serovar typhimurium.
Data set [4] in a line: Genotoxicity in micronucleus (unknown origin) under metabolic conditions. Format: ADME.
Data set [5] concerns Plasmodium berghei. The experiment in a line: Antimalarial activity against Plasmodium berghei ANKA expressing GFP infected in NMRI mouse assessed as reduction in parasitemia at 10 mg/kg/day, po qd for 4 days measured at 24 hrs after last dose relative to control. Format: functional. Details: scale not given: the % may be the effect or the level left. The method in brief:
(§1)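 P. berghei-infected mice dosed orally once daily on days 0–3, first dose 4 h postinfection, at 3, 10, 30 and 100 mg/kg/day. Red blood cell parasitemia and plasma exposure measured on day 4, 24 h after last dose; ED50 derived from dose-response; survival then monitored for 26 further days as mean survival days.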

Data set [6] relates to Plasmodium berghei. The data set is described as follows: Antimalarial activity against Plasmodium berghei ANKA expressing GFP infected in NMRI mouse assessed as reduction in parasitemia at 100 mg/kg/day, po qd for 4 days measured at 24 hrs after last dose relative to control. The format is functional. Details: scale not given: the % may be the effect or the level left. In a few lines: as §1

Data set [7] can be described thus: Terminal half life in NMRI mouse at 5 mg/kg, po by LC-MS/MS analysis. Format: ADME, organism-based. Details: dose 5 mg/kg, route oral. The note with it: in vivo, read-out: beta t1/2 (converted).
Data set [8] can be described thus: Volume of distribution at steady state in NMRI mouse at 1 mg/kg, iv by LC-MS/MS analysis. The following applies: in vivo, read-out: Vdss. The format is ADME, organism-based. Details: dose 1 mg/kg, route intravenous.
Data set [9] relates to Plasmodium falciparum. The data set is described as follows: Antimalarial activity against mefloquine-resistant Plasmodium falciparum TM91C235. Format: functional, organism-based.
Data set [10] concerns Plasmodium falciparum. The experiment in a line: Antimalarial activity against chloroquine, pyrimethamine, sulfadoxine and quinine-resistant Plasmodium falciparum W2. The format is functional, organism-based.
The test system of data set [11] is Plasmodium falciparum. The data set is described as follows: Antimalarial activity against chloroquine, pyrimethamine, sulfadoxine, quinine and mefloquine-sensitive Plasmodium falciparum D6. The format is functional, organism-based.
Data set [12] has as its system Plasmodium falciparum. The experiment in a line: Antimalarial activity against Plasmodium falciparum K1 infected in human RBC after 72 hrs by hypoxanthine incorporation assay in presence of serum albumin. Format: functional, organism-based. The note with it: K1, 72 h. The method in brief:
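Mixture of drug, human red blood cells and P. falciparum incubated 3 days (72 h) with serum albumin present; growth read as hypoxanthine incorporation.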

The next data set concerns the target Cytochrome P450 2D6 (Homo sapiens, UniProt P10635). The experiment in a line: Inhibition of human recombinant CYP2D6 expressed in baculovirus-infected insect cells preincubated for 15 mins followed by substrate addition measured after 30 mins by luminescence assay. The following applies: recombinant enzyme, 0.5 h. The format is ADME.
Another data set deals with Cytochrome P450 2C19 (Homo sapiens, UniProt P33261). The experiment in a line: Inhibition of human recombinant CYP2C19 expressed in baculovirus-infected insect cells preincubated for 15 mins followed by substrate addition measured after 30 mins by luminescence assay. The format is ADME. The following applies: recombinant enzyme, 0.5 h.
Chain of Cytochrome P450 2C19 (P33261 whole entry): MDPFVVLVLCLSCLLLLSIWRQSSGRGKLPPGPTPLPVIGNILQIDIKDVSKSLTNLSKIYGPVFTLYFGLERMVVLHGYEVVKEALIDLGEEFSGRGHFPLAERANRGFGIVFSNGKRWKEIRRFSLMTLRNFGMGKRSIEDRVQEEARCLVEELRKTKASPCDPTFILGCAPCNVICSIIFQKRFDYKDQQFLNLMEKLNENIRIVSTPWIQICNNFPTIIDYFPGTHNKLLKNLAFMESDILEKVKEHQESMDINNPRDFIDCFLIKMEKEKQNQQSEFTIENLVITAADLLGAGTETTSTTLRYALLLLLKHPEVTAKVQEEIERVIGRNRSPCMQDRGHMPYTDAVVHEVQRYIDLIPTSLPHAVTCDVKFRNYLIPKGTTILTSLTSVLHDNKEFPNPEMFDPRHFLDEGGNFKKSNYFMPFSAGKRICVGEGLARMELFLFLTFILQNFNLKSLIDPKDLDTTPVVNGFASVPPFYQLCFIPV
The next data set has as its target T1, Cytochrome P450 2C8 (Homo sapiens, UniProt P10632).
T1 sequence (P10632 whole entry): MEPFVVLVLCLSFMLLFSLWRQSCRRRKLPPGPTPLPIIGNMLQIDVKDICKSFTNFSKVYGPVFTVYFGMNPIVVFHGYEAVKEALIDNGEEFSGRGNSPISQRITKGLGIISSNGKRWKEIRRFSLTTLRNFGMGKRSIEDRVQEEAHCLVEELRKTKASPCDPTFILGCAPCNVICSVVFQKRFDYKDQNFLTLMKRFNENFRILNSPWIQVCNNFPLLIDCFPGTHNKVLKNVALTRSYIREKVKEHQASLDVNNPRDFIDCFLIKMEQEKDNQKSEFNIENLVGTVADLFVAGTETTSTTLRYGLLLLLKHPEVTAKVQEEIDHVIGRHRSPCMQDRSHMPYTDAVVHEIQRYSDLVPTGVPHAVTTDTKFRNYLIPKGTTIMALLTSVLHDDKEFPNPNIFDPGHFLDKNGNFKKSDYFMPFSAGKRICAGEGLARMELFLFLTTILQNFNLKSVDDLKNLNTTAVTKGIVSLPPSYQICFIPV
The data set is described as follows: Inhibition of human recombinant CYP2C8 expressed in baculovirus-infected insect cells preincubated for 15 mins followed by substrate addition measured after 30 mins by luminescence assay. The note with it: recombinant enzyme, 0.5 h. The format is ADME.

For a further data set, the target named is T2, Cytochrome P450 1A2 (Homo sapiens, UniProt P05177).
T2 sequence (P05177 whole entry): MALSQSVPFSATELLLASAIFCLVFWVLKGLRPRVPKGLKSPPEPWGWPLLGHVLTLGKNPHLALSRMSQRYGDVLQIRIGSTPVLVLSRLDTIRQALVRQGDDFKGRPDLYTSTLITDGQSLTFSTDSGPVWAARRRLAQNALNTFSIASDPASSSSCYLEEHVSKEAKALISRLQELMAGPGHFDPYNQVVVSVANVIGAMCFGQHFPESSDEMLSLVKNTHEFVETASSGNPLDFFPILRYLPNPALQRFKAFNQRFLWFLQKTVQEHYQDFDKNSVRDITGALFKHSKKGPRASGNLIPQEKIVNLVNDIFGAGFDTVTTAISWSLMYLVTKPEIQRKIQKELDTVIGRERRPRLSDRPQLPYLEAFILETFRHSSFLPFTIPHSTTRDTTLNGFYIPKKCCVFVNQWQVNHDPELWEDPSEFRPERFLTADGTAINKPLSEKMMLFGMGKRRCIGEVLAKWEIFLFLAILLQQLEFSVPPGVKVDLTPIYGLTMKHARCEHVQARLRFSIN
The experiment in a line: Inhibition of human recombinant CYP1A2 expressed in baculovirus-infected insect cells preincubated for 15 mins followed by substrate addition measured after 30 mins by luminescence assay. The format is ADME. The note with it: recombinant enzyme, 0.5 h.

For data set [13], the target named is T3, Inward rectifier potassium channel 2 (Homo sapiens, UniProt P63252).
T3 sequence (P63252 whole entry): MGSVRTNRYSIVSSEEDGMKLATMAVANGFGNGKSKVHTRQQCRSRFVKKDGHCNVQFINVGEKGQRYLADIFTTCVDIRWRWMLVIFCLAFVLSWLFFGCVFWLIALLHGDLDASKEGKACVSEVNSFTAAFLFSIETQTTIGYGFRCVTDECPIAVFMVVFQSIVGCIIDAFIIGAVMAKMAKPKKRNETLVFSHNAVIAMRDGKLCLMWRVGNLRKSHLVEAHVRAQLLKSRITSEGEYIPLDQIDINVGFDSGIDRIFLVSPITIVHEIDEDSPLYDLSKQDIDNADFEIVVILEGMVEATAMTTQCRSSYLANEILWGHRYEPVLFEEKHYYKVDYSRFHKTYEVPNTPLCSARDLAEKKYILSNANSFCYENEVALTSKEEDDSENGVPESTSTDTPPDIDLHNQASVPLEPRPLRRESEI
The experiment in a line: Inhibition of human Kir2.1 channel.

The values that follow come from ChEMBL document CHEMBL3098117, “Identification and optimization of an aminoalcohol-carbazole series with antimalarial properties” (ACS Med Chem Lett, 2013).

Calls of active or inactive are those of the source. No cut-off for these calls is given here.

Broadly, the inhibition is the change of the read-out against control, counted positive when it falls. By IC50 is commonly meant the concentration needed to halve the response being measured.

Chain of Voltage-dependent L-type calcium channel subunit alpha-1C (Q13936 whole entry): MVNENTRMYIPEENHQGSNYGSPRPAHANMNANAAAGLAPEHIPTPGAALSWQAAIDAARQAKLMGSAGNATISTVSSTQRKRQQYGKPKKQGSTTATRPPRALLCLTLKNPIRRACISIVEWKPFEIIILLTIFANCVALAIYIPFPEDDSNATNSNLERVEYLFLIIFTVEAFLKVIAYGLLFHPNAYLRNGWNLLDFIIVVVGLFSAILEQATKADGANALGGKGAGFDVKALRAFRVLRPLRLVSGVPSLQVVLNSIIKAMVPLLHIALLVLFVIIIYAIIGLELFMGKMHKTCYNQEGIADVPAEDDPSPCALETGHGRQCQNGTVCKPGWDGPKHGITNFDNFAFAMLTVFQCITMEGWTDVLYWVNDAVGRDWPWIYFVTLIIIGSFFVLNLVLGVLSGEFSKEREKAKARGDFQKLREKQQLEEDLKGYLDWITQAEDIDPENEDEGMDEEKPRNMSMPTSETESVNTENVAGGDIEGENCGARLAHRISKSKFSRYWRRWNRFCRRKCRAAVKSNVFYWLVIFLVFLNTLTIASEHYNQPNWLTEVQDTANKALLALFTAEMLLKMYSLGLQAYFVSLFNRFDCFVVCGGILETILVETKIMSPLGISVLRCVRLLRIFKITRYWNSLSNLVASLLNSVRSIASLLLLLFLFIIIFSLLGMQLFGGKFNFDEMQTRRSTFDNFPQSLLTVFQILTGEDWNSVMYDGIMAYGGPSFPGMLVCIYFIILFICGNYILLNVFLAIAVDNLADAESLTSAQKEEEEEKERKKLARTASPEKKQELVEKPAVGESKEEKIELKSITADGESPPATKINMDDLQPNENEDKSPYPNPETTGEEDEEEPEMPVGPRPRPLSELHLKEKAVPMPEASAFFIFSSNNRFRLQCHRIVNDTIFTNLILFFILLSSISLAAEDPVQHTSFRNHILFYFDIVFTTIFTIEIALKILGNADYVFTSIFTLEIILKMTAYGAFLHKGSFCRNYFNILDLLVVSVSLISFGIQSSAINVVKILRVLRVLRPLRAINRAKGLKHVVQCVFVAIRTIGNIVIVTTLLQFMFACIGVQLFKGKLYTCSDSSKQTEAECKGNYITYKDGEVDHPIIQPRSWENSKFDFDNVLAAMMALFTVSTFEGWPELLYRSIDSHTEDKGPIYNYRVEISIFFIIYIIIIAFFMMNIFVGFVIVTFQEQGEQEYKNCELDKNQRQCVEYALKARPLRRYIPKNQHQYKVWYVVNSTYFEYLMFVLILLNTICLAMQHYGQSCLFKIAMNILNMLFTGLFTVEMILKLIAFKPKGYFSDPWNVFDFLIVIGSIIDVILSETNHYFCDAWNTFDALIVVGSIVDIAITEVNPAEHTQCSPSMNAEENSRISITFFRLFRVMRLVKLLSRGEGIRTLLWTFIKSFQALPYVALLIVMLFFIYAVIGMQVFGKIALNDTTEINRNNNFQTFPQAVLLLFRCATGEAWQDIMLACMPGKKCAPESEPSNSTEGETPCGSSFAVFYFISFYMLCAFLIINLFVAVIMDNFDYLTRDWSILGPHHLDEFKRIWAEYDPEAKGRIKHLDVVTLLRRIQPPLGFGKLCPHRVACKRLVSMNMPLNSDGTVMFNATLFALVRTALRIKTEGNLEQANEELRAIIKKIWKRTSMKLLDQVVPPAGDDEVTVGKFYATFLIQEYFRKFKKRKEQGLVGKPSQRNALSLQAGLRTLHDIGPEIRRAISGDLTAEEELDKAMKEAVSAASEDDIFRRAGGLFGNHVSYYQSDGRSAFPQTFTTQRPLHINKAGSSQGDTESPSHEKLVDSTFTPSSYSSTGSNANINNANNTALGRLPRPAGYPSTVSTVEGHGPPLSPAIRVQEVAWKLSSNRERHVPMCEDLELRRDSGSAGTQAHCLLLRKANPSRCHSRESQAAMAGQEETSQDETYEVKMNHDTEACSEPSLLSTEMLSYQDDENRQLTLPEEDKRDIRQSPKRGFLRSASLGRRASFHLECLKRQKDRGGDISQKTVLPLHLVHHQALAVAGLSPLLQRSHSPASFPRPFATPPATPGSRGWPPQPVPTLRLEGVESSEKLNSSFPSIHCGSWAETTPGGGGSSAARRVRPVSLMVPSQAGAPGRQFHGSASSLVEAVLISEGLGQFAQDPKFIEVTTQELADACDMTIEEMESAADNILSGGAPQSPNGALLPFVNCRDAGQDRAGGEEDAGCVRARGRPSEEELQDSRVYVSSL
Chain of hERG (KCNH2) (Q12809 whole entry): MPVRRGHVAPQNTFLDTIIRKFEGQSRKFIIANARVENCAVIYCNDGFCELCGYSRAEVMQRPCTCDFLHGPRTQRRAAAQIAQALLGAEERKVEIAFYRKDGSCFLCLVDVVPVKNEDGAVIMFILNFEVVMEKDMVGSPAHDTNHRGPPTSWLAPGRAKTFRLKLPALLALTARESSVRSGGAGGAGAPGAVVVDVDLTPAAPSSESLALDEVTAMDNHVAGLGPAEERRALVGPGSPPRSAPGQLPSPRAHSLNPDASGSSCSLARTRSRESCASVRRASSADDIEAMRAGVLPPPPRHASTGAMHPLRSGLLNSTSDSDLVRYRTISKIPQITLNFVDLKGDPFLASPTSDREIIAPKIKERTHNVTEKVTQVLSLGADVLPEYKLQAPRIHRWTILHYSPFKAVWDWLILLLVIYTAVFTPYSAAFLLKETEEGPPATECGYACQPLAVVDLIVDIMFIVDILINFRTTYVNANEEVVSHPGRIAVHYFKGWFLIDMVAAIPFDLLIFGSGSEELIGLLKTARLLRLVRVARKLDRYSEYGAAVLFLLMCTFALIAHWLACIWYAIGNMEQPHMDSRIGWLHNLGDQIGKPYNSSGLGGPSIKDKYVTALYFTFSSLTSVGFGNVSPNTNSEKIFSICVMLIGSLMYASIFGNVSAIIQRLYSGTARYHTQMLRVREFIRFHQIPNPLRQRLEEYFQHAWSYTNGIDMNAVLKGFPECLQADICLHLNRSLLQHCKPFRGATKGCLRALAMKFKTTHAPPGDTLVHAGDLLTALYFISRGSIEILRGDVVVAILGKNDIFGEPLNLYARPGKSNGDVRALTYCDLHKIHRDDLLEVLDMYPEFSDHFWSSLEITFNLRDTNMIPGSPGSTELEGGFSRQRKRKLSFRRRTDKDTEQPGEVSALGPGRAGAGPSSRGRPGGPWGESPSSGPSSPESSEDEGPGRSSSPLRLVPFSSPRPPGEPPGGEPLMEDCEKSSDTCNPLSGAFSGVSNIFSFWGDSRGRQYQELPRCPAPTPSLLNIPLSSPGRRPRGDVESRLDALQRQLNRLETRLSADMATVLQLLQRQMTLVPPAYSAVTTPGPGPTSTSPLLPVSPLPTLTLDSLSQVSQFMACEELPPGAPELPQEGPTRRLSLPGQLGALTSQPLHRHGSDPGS
Chain of Cytochrome P450 2D6 (P10635 whole entry): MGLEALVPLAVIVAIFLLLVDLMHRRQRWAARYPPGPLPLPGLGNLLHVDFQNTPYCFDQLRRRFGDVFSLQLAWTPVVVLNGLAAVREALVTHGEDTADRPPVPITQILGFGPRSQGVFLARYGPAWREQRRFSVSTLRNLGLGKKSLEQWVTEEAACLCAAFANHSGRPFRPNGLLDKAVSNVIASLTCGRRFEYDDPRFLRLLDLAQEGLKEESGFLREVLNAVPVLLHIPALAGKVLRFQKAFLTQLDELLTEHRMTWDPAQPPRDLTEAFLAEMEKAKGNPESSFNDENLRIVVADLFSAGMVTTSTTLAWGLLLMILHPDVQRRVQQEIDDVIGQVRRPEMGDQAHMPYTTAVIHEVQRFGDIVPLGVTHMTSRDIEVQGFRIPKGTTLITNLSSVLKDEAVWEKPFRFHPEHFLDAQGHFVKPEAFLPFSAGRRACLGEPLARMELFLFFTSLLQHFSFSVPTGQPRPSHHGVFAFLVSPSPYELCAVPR

Take `OC(CNC1CCCCC1)Cn1c2ccc(Br)cc2c2cc(Br)ccc21` (racemic): the “inhibition (INH)” value is “Not Active” in [1]; “Active” at Cytochrome P450 2D6; “Active” on Cytochrome P450 2C19; “Active” at Cytochrome P450 2C8; “Active” on Cytochrome P450 1A2; “Not Active” in [13]. The inhibition at 10 µM on hERG (KCNH2) is 99%. The Activity entry with Salmonella typhimurium [2] was “Non-toxic”; in the data set with Salmonella typhimurium [3] it was “Non-toxic”; in data set [4], “Non-toxic”; with Plasmodium berghei [5] it was 38%; in the data set with Plasmodium berghei [6], 99.97%. In addition, in [7], the half-life was 15 h. Moreover, the Vd in data set [8] stood at 13 L/kg. The result in the data set on Plasmodium falciparum [9], in the data set on Plasmodium falciparum [10] and with Plasmodium falciparum [11] was Active. Also, the half-maximal inhibitory concentration (IC50) in the data set with Plasmodium falciparum [12] was 9 nM.
